Screening results as filed in PubChem.
Sampled rows, rich in hits. Any-hit rate of the full collection: about 3.7%.
KCNK9 block: KCNK9 potassium channel inhibitors, primary screen, HEK293 cells, thallium flux | FluxOR thallium flux fluorescence; active compounds read low | Potassium channel subfamily K member 9 (Homo sapiens), Q9NPC2 | 310,000 tested, 1.2% active | B-score at 10 µM;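 active = ratio B-score over 3 SD below the library mean, with starting fluorescence within 5 SD of its mean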;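 also: negative B-score means less thallium flux so channel inhibition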
KCNQ1 act: potentiators or activators of KCNQ1 channel, primary screen, cell-based, thallium flux, high-throughput | Potassium voltage-gated channel subfamily KQT member 1 (Homo sapiens), P51787 | CHO-K1 KCNQ1, thallium flux FluxOR fluorescence; active compounds read high | B-score at 10 µM | 310,000 tested, 0.35% active;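 active = fluorescence ratio B-score, a plate-corrected score, at least three library SD, with initial intensity B-score within 5 SD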
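Medium – assay buffer, equal DMSO in all wells · Material – CHO-K1 cell line with stable KCNQ1 potassium channel expression · Signal – kinetic FluxOR thallium fluorescence, 10-s 1-Hz baseline, 110-s post-stimulus read · Compound – single concentration per compound, DMSO matched to controls · Schedule – 37 °C overnight plating, 90-min dark dye load, 20-min compound pretreatment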
Kir21 inh: inhibitors of mouse Kir2.1 inward-rectifier potassium channel; 310,000 tested, 0.85% active; AID 1672, 2009; HEK293-Kir2.1, FluxOR thallium flux fluorescence; active compounds read low; Inward rectifier potassium channel 2 (Mus musculus), P35561; B-score at 10 µM;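 active = fluorescence ratio B-score at or below minus 3 SD of library scores, with starting-brightness B-score within 2 SD, cut at about -4.2 in these data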;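 also: channel flux triggered by added potassium and thallium sulfate stimulus; B-score of peak minus minimum fluorescence over baseline after thallium stimulus; more negative B-score means stronger Kir2.1 block with less thallium influx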
KCNK3 block: human KCNK3 channel inhibitors, primary screen, CHO cells, FluxOR thallium flux, B-score; B-score at 10 µM; Potassium channel subfamily K member 3 (Homo sapiens), O14649; FluxOR fluorescence; active compounds read low; 340,000 tested, 0.84% active;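 active = B-score under library mean minus 4 SD, starting fluorescence ratio at most library mean plus 5 SD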;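 also: more negative B-score means stronger inhibition of thallium flux through KCNK3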
Target sequence (O14649 whole entry, looked up): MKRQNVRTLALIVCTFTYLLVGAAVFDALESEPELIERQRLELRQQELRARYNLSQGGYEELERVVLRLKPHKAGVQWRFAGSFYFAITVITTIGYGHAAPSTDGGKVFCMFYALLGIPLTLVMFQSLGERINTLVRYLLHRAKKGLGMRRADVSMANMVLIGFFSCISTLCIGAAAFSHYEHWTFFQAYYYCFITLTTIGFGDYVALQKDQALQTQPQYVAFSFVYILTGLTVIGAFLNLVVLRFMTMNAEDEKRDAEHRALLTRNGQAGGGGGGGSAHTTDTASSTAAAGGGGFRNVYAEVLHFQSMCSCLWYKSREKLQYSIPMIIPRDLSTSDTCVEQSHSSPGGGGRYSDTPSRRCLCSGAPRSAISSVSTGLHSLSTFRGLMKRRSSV
hERG protect: hERG rescue from dofetilide block, primary screen, cell-based, CHO-hERG, FluxOR thallium flux, dofetilide IC70. dofetilide IC70 present. activation (rescue from dofetilide block), less the hit threshold, % at 10 µM. 310,000 tested, 0.51% active. AID 1511, 2009;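 active = activation above the mean of controls blocked by dofetilide plus 5 SD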;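 also: thallium influx through hERG after potassium depolarization seen as dye fluorescence rise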
KCNQ1 inh: inhibitors of human KCNQ1 channel, primary screen, cell-based, thallium flux, high-throughput. B-score at 10 µM. AID 2642, 2010. 310,000 tested, 1.3% active. CHO-K1 KCNQ1, FluxOR thallium flux fluorescence; active compounds read high;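 active = compounds whose thallium flux B-score, printed positive for inhibition, exceeds three library SD while starting fluorescence stays within three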;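 also: channel opened by potassium depolarization with thallium stimulus after 20 min compound exposure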
KCNK9 inh conf: KCNK9 potassium channel inhibitors, confirmation, HEK293 cells, thallium flux, duplicate; shares compounds with KCNK9 block; FluxOR thallium flux fluorescence; inhibition, % at 10 µM; 4,900 tested, 43% active;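 active = thallium signal inhibited by more than 5 SD of the compound-free buffer control wells, on both duplicate plates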;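 also: 0% = assay buffer control wells without compound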
Kir21 sel: mouse Kir2.1 channel inhibition, confirmation, selectivity assay for KCNK9 modulator project, cell-based, HEK293, thallium flux | shares compounds with KCNK9 block | Kir2.1 cells, FluxOR thallium flux fluorescence | inhibition, % at 10 µM | 4,900 tested, 4% active;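 active = thallium signal drop more than 5 SD beyond the mean of the no-compound control wells, seen in both duplicate plates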;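 also: signal is fluorescence rise after thallium addition divided by baseline fluorescence; plate controls were assay buffer only for no effect and full block by chlorpromazine control for full effect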
KCNK9 uninduced: thallium flux in non-induced HEK293 cells, confirmation, counter-screen for KCNK9 inhibitor project, cell-based, second counter screen, non-induced KCNK9-HEK293 | shares compounds with KCNK9 block | FluxOR thallium flux | inhibition, % at 10 µM | 4,900 tested, 40% active;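 active = thallium signal drop beyond 5 SD of the untreated control mean, on both duplicate plates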;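 also: plate controls were buffer only IC0 wells for no effect and SID17386958 at its maximal inhibitory level for full effect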
The depositor's hits bear a star; i = inactive; nt = no result given.

SMILES	KCNK9 block	KCNQ1 act	Kir21 inh	KCNK3 block	hERG protect	KCNQ1 inh	KCNK9 inh conf	Kir21 sel	KCNK9 uninduced
O=C(Nc1cccc(-c2csc(-c3ccccc3)n2)c1)c1cccs1	-12*	i	1.5	i	-6	i	45%*	i	i
CCS(=O)(=O)c1ncc(Cl)c(C(=O)Nc2ccc(S(=O)(=O)N(C)c3ccccc3)cc2)n1	i	i	-3.7	i	-12	i	nt	nt	nt
COc1ccc(CNC(=O)c2cccc(-c3ccc(C)c4ccccc34)n2)cc1	i	i	0.22	i	-11	i	i	i	i
Cc1sc2ncnc(N3CCN(Cc4ccccc4)CC3)c2c1-c1ccc(F)cc1	i	i	0.22	i	-4	i	nt	nt	nt
Cc1c(C(=O)N2CCC[C@H]2C(N)=O)oc2c(F)cccc12	i	i	-0.01	i	-3	i	i	i	i
CC(=O)Nc1nc(NC(=O)/C=C/c2ccccc2)n(-c2ccccc2)n1	i	i	0.32	i	-5	i	nt	nt	nt
COC(=O)CCN(C(=O)c1cc([N+](=O)[O-])cc([N+](=O)[O-])c1)c1ccccn1	i	i	-0.32	i	-5	i	nt	nt	nt
Cc1ccc(Cn2cc(SCC(=O)Nc3nccs3)c3ccccc32)cc1	i	i	0.93	i	-1	i	i	i	i
Cc1cccc(OC2(c3ccccc3)OC(=O)c3ccccc32)c1C (stereo not drawn)	-13*	i	-0.44	i	-11	i	52%*	i	42%*
COc1ccc(NC(=O)C23CC4CC(C2)CC(c2ccccc2)(C4)C3)c(OC)c1	i	i	0.35	i	-2	i	i	i	i
COc1ccc(/C=C2\C(=O)ON=C2c2ccccc2)cc1	i	i	0.11	i	-6	i	nt	nt	nt
COC(=O)C(C)NC(=O)C12CC3CC(C1)CC(c1ccc(C)cc1)(C3)C2 (stereo not drawn)	i	i	0.16	i	-4	i	i	i	i
Brc1cccc2sc(N3CCN(c4ccccc4)CC3)nc12	-14*	i	0.32	i	-12	i	47%*	i	30%*
Cc1ccc(S(=O)(=O)Nc2ccccc2C=Nc2cccc(C)c2C)cc1	i	i	0.72	i	-5	i	nt	nt	nt
COc1ccc([N+](=O)[O-])cc1NC(=O)C(C)c1ccccc1 (stereo not drawn)	i	i	0.68	i	0	i	nt	nt	nt
O=C(c1ccc2ccccc2c1)C1CCCN(C(=O)c2noc3c2CCCC3)C1 (stereo not drawn)	i	i	0.58	i	-19	i	i	i	i
COc1cc(/C=C2/C(=N)N3C(=NC2=O)SN=C3S(C)(=O)=O)ccc1OS(=O)(=O)c1ccccc1	i	i	1.3	nt	-16	i	nt	nt	nt
O=C(NCc1cc(Br)cc(Br)c1OC(=O)c1ccccc1[N+](=O)[O-])c1ccccc1	-9.9*	i	0.42	i	-13	i	62%*	i	34%*
CCOC(=O)[C@@H]1[C@H]2COc3ccc(Br)cc3[C@@H]2N2C(=O)N(c3ccc(C(F)(F)F)cc3)C(=O)[C@@]12C	-12*	i	-0.92	i	-5	i	74%*	i	41%*
Cc1ccc(N(C)C(=O)c2ccc3c(Cl)c4c(nc3c2)CCC4)cc1C	i	i	-2.2	i	-18	i	i	i	i
